Results reported in ChEMBL document CHEMBL1152227, “Structure-activity relationships of 1,4-dihydropyridines that act as enhancers of the vanilloid receptor 1 (TRPV1)” (Bioorg Med Chem, 2008).
Calls of active or inactive are those of the source. The calls are words filed in the database; no cut-off is given here.

What was measured:
[1] = target: T1, Transient receptor potential cation channel subfamily V member 1 (Homo sapiens, UniProt Q8NER1); assay: Agonist activity at epsilon-epitope tagged TRPV1 receptor expressed in mouse NIH3T3 cells assessed as effect on 45Ca2+ influx by microplate liquid scintillation counter; type: functional, cell-based
T1 sequence (Q8NER1 whole entry): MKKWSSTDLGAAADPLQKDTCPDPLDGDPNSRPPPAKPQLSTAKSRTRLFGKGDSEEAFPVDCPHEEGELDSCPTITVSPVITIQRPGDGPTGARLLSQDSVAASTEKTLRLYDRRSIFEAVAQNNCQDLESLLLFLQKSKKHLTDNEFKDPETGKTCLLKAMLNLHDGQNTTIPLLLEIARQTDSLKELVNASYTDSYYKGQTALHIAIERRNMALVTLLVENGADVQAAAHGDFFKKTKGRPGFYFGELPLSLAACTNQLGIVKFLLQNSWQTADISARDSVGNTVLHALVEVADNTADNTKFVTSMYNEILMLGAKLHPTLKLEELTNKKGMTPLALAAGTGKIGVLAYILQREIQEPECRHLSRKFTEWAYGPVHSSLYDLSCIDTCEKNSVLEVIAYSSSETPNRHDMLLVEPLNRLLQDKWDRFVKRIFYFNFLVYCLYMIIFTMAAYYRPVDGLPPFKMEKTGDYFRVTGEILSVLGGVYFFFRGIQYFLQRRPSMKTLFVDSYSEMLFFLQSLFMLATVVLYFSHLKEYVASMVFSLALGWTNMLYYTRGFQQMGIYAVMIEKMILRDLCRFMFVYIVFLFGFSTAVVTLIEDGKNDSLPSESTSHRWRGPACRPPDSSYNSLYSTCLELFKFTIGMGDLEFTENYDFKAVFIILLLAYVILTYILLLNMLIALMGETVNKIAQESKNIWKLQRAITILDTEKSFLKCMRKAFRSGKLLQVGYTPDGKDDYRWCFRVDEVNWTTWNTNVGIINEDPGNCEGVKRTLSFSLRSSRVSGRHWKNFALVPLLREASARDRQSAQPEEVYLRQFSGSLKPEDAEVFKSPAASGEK
In short: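 NIH3T3 cells stably expressing ε-tagged TRPV1 were seeded the day before and grown at 35°C. Test compound given without capsaicin, top concentration 100 µM, 2% DMSO. 45Ca2+ uptake run 10 min at 20°C in Tris-HBSS (pH 7.5) with ascorbate, 10 µM Ca2+ and 0.8 mM Mg2+. Cells were washed, lysed in RIPA and counted by scintillation.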

[2] = target: T2, Adenosine receptor A3 (Homo sapiens, UniProt P0DMS8); assay: Binding affinity to human adenosine A3 receptor
T2 sequence (P0DMS8 whole entry): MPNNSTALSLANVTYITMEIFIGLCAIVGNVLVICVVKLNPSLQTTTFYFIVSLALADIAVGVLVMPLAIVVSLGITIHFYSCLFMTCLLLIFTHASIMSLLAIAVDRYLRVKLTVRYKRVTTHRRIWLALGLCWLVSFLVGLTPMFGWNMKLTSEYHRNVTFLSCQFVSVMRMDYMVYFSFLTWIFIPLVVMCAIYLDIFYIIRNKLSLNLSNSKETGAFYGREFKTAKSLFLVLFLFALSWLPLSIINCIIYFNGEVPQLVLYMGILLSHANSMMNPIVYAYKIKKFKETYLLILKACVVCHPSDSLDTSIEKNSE

[3] = target: Transient receptor potential cation channel subfamily V member 1 (Rattus norvegicus) (UniProt O35433); assay: Agonist activity at TRPV1 receptor in E15 rat primary dorsal root ganglion cells assessed as effect on 45Ca2+ influx by microplate liquid scintillation counter; type: functional, tissue-based
Chain of Transient receptor potential cation channel subfamily V member 1 (Rattus norvegicus) (O35433 whole entry, the tested form may be a part): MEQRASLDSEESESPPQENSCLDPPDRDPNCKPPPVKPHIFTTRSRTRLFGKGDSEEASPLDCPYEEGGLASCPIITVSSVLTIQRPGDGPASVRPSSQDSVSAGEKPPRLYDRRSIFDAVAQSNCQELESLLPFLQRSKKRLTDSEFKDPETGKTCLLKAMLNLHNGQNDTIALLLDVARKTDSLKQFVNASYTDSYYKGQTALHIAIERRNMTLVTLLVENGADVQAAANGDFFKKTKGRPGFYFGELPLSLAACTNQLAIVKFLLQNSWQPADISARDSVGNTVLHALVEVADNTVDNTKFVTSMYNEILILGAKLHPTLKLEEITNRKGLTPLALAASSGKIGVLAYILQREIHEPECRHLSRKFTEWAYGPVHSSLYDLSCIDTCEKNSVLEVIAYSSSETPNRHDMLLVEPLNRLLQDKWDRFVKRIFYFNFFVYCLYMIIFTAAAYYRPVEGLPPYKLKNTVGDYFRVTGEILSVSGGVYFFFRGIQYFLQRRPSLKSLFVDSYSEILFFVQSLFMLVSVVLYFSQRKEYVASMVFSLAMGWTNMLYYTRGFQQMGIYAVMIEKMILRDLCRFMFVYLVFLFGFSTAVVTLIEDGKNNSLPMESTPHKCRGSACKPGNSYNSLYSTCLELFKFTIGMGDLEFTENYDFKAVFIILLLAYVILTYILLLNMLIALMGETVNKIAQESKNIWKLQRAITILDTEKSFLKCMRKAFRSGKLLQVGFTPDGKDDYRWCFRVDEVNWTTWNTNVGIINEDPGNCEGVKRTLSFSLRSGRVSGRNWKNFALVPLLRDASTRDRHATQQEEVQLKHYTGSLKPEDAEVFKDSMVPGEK
In short: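 DRGs from E15 rat embryos, enzymatically dissociated, grown 5–6 days at 35°C. Test compound given without capsaicin. 45Ca2+ uptake run 10 min at 20°C in Tris-buffered (pH 7.5) HBSS with 1 mM ascorbate, 10 µM CaCl2 and 0.8 mM MgCl2, with 0.5 µCi/well tracer. Cells were washed, lysed in RIPA and counted by scintillation.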

[4] = target: T1, Transient receptor potential cation channel subfamily V member 1; assay: Agonist-enhancing activity in epsilon-epitope tagged TRPV1 receptor expressed in mouse NIH3T3 cells assessed as capsaicin-induced 45Ca2+ influx at 100 uM by microplate liquid scintillation counter relative to capsaicin alone; type: functional, cell-based
In short: (§1)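 Stable ε-tagged TRPV1 NIH3T3 cells. Uptake with capsaicin 2 µM, 10 min at 20°C, 0.5 µCi/well 45Ca2+ in Tris-HBSS pH 7.5. Compound up to 100 µM, 2% DMSO, from 5 mM stocks, duplicate wells per concentration. Data normalized to capsaicin-only wells (100%). Variable-slope fit gave EC50 and ΔEmax; compounds too weak to fit were given ΔEmax at the top concentration.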

[5] = target: T3, Adenosine receptor A3 (Rattus norvegicus) (UniProt P28647); assay: Binding affinity to rat adenosine A3 receptor
T3 sequence (whole entry): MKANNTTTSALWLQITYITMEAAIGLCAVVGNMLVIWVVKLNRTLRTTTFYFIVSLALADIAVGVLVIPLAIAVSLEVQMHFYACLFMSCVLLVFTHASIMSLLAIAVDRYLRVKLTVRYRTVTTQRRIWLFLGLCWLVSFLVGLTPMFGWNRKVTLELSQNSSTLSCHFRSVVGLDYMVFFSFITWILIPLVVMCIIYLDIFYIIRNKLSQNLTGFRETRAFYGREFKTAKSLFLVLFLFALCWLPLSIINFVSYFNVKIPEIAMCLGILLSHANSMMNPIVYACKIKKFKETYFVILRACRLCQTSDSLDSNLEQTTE

[6] = target: T1, Transient receptor potential cation channel subfamily V member 1; assay: Agonist-enhancing activity in epsilon-epitope tagged TRPV1 receptor expressed in mouse NIH3T3 cells assessed as capsaicin-induced 45Ca2+ influx by microplate liquid scintillation counter; type: functional, cell-based; in short: as §1
[7] = target: Transient receptor potential cation channel subfamily V member 1 (Rattus norvegicus) (UniProt O35433); assay: Agonist-enhancing activity at TRPV1 receptor in E15 rat primary dorsal root ganglion cells assessed as increase in intracellular calcium levels at 10 uM by Fura-4F AM based fluorimetric method relative to capsaicin alone; type: functional, tissue-based
In short: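 E15 rat DRG neurons on poly-ornithine/laminin coverslips, cultured 4–6 days. Loaded with 2.5 µM Fura-4F AM for 20 min at room temperature and perfused at 0.5 mL/min in pH 7.4 HEPES saline with ascorbate. Exposed 30 s to 200 nM capsaicin ± 10 µM compound, DMSO 0.04% in controls. 340/380 ratio read at 0.5 Hz and normalized to the 2-min baseline. Peak taken as the mean of 10 points, 3 coverslips per condition.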

[8] = target: Transient receptor potential cation channel subfamily V member 1 (Rattus norvegicus) (UniProt O35433); assay: Agonist-enhancing activity at TRPV1 receptor in E15 rat primary dorsal root ganglion cells assessed as capsaicin-induced 45Ca2+ influx by microplate liquid scintillation counter relative to capsaicin alone; type: functional, tissue-based
In short: (§2)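 E15 rat DRG cultures grown 5–6 days at 35°C. Uptake with capsaicin ~0.5 µM, 10 min at 20°C, 0.5 µCi/well 45Ca2+ in Tris-HBSS pH 7.5. Compound up to 50 µM, 0.2% DMSO, from 25 mM stocks. Counts normalized to in-plate capsaicin-only wells (100%, 4 wells). Variable-slope sigmoid fit gave EC50, Hill slope and ΔEmax.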

[9] = target: Transient receptor potential cation channel subfamily V member 1 (Rattus norvegicus) (UniProt O35433); assay: Agonist-enhancing activity at TRPV1 receptor in E15 rat primary dorsal root ganglion cells assessed as capsaicin-induced 45Ca2+ influx by microplate liquid scintillation counter; type: functional, tissue-based; in short: as §2

SMILES	Activity [1]	Ki [2] [µM]	Activity [3]	Emax [4] [%]	Activity [5]	EC50 [6] [µM]	Activity [7] [%]	Emax [8] [%]	Activity [9]	Activity [6]
CCOC(=O)C1=C(c2ccccc2)N=C(C)/C(=C(/O)OCC)C1C(OC)OC (stereo unspecified)	inactive	15.3	inactive	114	inactive	–	–	–	–	–
CCOC(=O)C1=C(c2ccccc2)N=C(C)/C(=C(/O)SCC)C1CC (stereo unspecified)	inactive	–	inactive	435	inactive	28.1	–	–	–	–
CCOC(=O)C1=C(c2ccccc2)N=C(C)/C(=C(/O)SCCOC)C1CC (stereo unspecified)	inactive	4.58	inactive	626	inactive	21.3	13	–	–	–
CCCC1=NC(c2ccccc2)=C(C(=O)OCC)C(CC)/C1=C(\O)SCC (stereo unspecified)	inactive	2.09	inactive	148	inactive	–	–	–	–	–
CCCC1C(C(=O)OCC)=C(c2ccccc2)N=C(C)/C1=C(/O)SCC (stereo unspecified)	inactive	–	inactive	364	inactive	22.4	–	318	–	–
CCOC(=O)C1=C(c2ccccc2)N=C(C)/C(=C(/O)OCC)C1CC (stereo unspecified)	inactive	–	inactive	383	inactive	–	–	–	–	–
CCOC(=O)C1=C(c2ccccc2)N=C(CC)/C(=C(/O)SCC)C1CC (stereo unspecified)	inactive	–	inactive	257	inactive	–	–	–	–	–
CO/C(O)=C1\C(C)=NC(C)=C([N+](=O)[O-])[C@H]1c1ccccc1C(F)(F)F	–	–	–	–	–	–	–	–	inactive	inactive
COC(=O)C1=C(C)NC(C)=C(C(=O)OCCN(C)Cc2ccccc2)C1c1cccc([N+](=O)[O-])c1 (stereo unspecified)	–	–	–	–	–	–	–	–	inactive	inactive
CCCC1C(C(=O)SCCc2ccccc2)=C(C)NC(c2ccccc2)=C1C(=O)OCC (racemic)	inactive	–	inactive	360	–	27.6	–	231	–	–
CCOC(=O)C1=C(c2cccc(F)c2)NC(C)=C(C(=O)SCC)C1CC (racemic)	inactive	–	inactive	446	–	21.8	–	198	–	–
CCOC(=O)C1=C(c2ccc(F)cc2)NC(C)=C(C(=O)SCCc2ccccc2)C1CC (racemic)	inactive	–	inactive	232	–	51.6	–	148	–	–
CCOC(=O)C1=C(C)NC(c2cccc(Cl)c2)=C(C(=O)OCC)C1CC (racemic)	inactive	–	inactive	347	–	17.1	–	259	–	–
CCOC(=O)C1=C(C)NC(c2ccc(F)cc2)=C(C(=O)OCC)C1CC (racemic)	inactive	–	inactive	372	–	29.2	–	175	–	–
CCOC(=O)C1=C(C)NC(c2cccc(F)c2)=C(C(=O)OCC)C1CC (racemic)	inactive	–	inactive	403	–	26.7	–	206	–	–
CCOC(=O)C1=C(c2ccc(F)cc2)NC(C)=C(C(=O)SCC)C1CC (racemic)	inactive	–	inactive	409	–	28.4	–	–	–	–
CCCC1C(C(=O)SCC)=C(C)NC(c2cccc(Cl)c2)=C1C(=O)OCC (racemic)	inactive	–	inactive	177	–	–	–	–	–	–
CCOC(=O)C1=C(C2CCCCC2)NC(C)=C(C(=O)SCC)C1CC (racemic)	inactive	–	inactive	87	–	–	–	–	–	–
CCOC(=O)C1=C(c2ccc(C#N)cc2)NC(C)=C(C(=O)SCC)C1CC (racemic)	inactive	–	inactive	129	–	–	–	–	–	–
CCOC(=O)C1=C(c2ccc(F)cc2)NC(C)=C(C(=O)SCC)C1C1CC1 (racemic)	inactive	–	inactive	175	–	–	–	–	–	–
CCOC(=O)C1=C(c2ccc([N+](=O)[O-])cc2)NC(C)=C(C(=O)SCCc2ccccc2)C1CC (racemic)	inactive	–	inactive	101	–	–	–	117	–	–
CCOC(=O)C1=C(c2ccc([N+](=O)[O-])cc2)NC(C)=C(C(=O)SCc2ccccc2)C1CC (racemic)	inactive	–	inactive	98	–	–	–	–	–	–
CCOC(=O)C1=C(c2ccc3ccccc3c2)NC(C)=C(C(=O)SCC)C1CC (racemic)	inactive	–	inactive	116	–	–	–	–	–	–
CCOC(=O)C1=C(c2cccc(Cl)c2)NC(C)=C(C(=O)SCCc2ccccc2)C1CC (racemic)	inactive	–	inactive	194	–	–	–	–	–	–
CCOC(=O)C1=C(c2ccccc2F)NC(C)=C(C(=O)SC(C)C)C1CC (racemic)	inactive	–	inactive	124	–	–	–	–	–	–
CCOC(=O)C1=C(c2ccccc2F)NC(C)=C(C(=O)SCC)C1CC (racemic)	inactive	–	inactive	198	–	–	–	–	–	–
CCOC(=O)C1=C(c2ccccc2F)NC(C)=C(C(=O)SCCc2ccccc2)C1CC (racemic)	inactive	–	inactive	117	–	–	–	–	–	–
CCOC(=O)C1=C(c2ccccc2F)NC(C)=C(C(=O)SCc2ccccc2)C1CC (racemic)	inactive	–	inactive	123	–	–	–	–	–	–
